Results reported in ChEMBL document CHEMBL1123327, “Ribose as the preferential target for the oxidized form of elliptinium acetate in ribonucleos(t)ides. Biological activities of the resulting adducts” (1986).

System: L1210
Assay: Cytotoxicity was determined in vitro in murine leukemia L1210 Cells
Assay type: functional
Details: Mus musculus, read-out: ID50 (the source's name)
In short: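 Growth inhibition of murine leukemia L1210 cells cultured in vitro. Cells were exposed to the adducts for 48 h and then counted. ID50 is the drug concentration that cuts cell number by 50% relative to untreated control.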

| SMILES | IC50 |
| --- | --- |
| Cc1c2cc[n+](C)cc2c(C)c2c3c([nH]c12)C=CC(=O)[C@@]31O[C@@H]2[C@H](O1)[C@@H](CO)O[C@H]2n1cnc2c(O)nc(N)nc21 | 800 nM |
| Cc1c2cc[n+](C)cc2c(C)c2c3c([nH]c12)C=CC(=O)[C@@]31O[C@@H]2[C@H](O1)[C@@H](CO)O[C@H]2n1ccc(=O)[nH]c1=O | > 3000 nM |
| Cc1c2cc[n+](C)cc2c(C)c2c3c([nH]c12)C=CC(=O)[C@@]31O[C@@H]2[C@H](O1)[C@@H](COP(=O)(O)O)O[C@H]2n1cnc2c(O)nc(N)nc21 | > 1000 nM |
| Cc1c2cc[n+](C)cc2c(C)c2c3c([nH]c12)C=CC(=O)[C@@]31O[C@@H]2[C@H](O1)[C@@H](COP(=O)(O)O)O[C@H]2n1cnc2c(N)ncnc21 | > 800 nM |
| Cc1c2cc[n+](C)cc2c(C)c2c3c([nH]c12)C=CC(=O)[C@@]31O[C@@H]2[C@H](O1)[C@@H](CO)O[C@H]2n1cnc2c(N)ncnc21 | 800 nM |
| Cc1c2cc[n+](C)cc2c(C)c2c3c([nH]c12)C=CC(=O)[C@@]31O[C@@H]2[C@H](O1)[C@@H](COP(=O)(O)O)O[C@H]2n1ccc(=O)[nH]c1=O | 1100 nM |
| Cc1c2cc[n+](C)cc2c(C)c2c3c([nH]c12)C=CC(=O)[C@@]31O[C@@H]2[C@H](O1)[C@@H](CO)O[C@H]2n1ncc(=O)[nH]c1=O | > 3000 nM |
| Cc1c2cc[n+](C)cc2c(C)c2c3c([nH]c12)C=CC(=O)[C@@]31O[C@@H]2[C@H](O1)[C@@H](CO)O[C@H]2n1ccc(N)nc1=O | 3000 nM |
| Cc1c2cc[n+](C)cc2c(C)c2c3c([nH]c12)C=CC(=O)[C@@]31O[C@@H]2[C@H](O1)[C@@H](COP(=O)(O)O)O[C@H]2n1ccc(N)nc1=O | 12800 nM |
| O=c1cnn([C@@H]2O[C@H](CO)[C@@H](O)[C@H]2O)c(=O)[nH]1 [6-AZAURIDINE] | 570 nM |
| Cc1c2cc[n+](C)cc2c(C)c2c1[nH]c1ccc(O)cc12 [ELLIPTINIUM ACETATE] | 120 nM |
| Nc1nc2[nH]cnc2c(=S)[nH]1 [THIOGUANINE] | 70 nM |
| Nc1nc(=S)c2ncn([C@@H]3O[C@H](CO)[C@@H](O)[C@H]3O)c2[nH]1 [THIOGUANOSINE] | 100 nM |
